Measured values as given in ChEMBL document CHEMBL1275566, “MexCD-OprJ multidrug efflux system of Pseudomonas aeruginosa: involvement in chlorhexidine resistance and induction by membrane-damaging agents dependent upon the AlgU stress response sigma factor” (2008).
Values after ≈ are worked out from the molar mass of the structure shown. Active and inactive are the calls of the source. The calls are words filed in the database; no cut-off is given here.

Columns and labels:
Pseudomonas aeruginosa [1] = assay: Induction of mexCD-oprJ expression in Pseudomonas aeruginosa PAO1 K767 at 100 ug/ml after 2.5 hrs by semiquantitative RT-PCR; assay type: functional, organism-based
Pseudomonas aeruginosa [2] = assay: Antimicrobial activity against CDJ-negative and AlgU-positive Pseudomonas aeruginosa K1521; assay type: functional
Procedure, shortened: (§1)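 Broth susceptibility testing of P. aeruginosa strains in LB at 37°C. Strains are defined by mexCD-oprJ status (CDJ+ means present and CHX-inducible but not expressed untreated; CDJ− means deleted) and by algU status.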

Pseudomonas aeruginosa [3] = assay: Antimicrobial activity against CDJ-positive and AlgU-negative Pseudomonas aeruginosa K2443 harboring plasmid pMMB206; assay type: functional
Pseudomonas aeruginosa [4] = assay: Induction of mexCD-oprJ expression in AlgU and NfxB-positive Pseudomonas aeruginosa K767; assay type: functional, organism-based
Pseudomonas aeruginosa [5] = assay: Induction of PmexCD-oprJ-lacZ expression in Pseudomonas aeruginosa K2899 at 3.1 ug/ml by beta-galactosidase reporter assay; assay type: functional, organism-based
Pseudomonas aeruginosa [6] = assay: Induction of mexCD-oprJ expression in Pseudomonas aeruginosa K2895 harboring plasmid pMMB206; assay type: functional, organism-based
Pseudomonas aeruginosa [7] = assay: Induction of PmexCD-oprJ-lacZ expression in AlgU-negative Pseudomonas aeruginosa K2901 at 11.6 ug/ml by beta-galactosidase reporter assay; assay type: functional, organism-based
Pseudomonas aeruginosa [8] = assay: Induction of PmexCD-oprJ-lacZ expression in AlgU-negative Pseudomonas aeruginosa K2901 at 0.125 ug/ml by beta-galactosidase reporter assay; assay type: functional, organism-based
Pseudomonas aeruginosa [9] = assay: Induction of PmexCD-oprJ-lacZ expression in AlgU-negative Pseudomonas aeruginosa K2901 at 15 ug/ml by beta-galactosidase reporter assay; assay type: functional, organism-based
Pseudomonas aeruginosa [10] = assay: Antimicrobial activity against CDJ and AlgU-positive Pseudomonas aeruginosa K767; assay type: functional
Pseudomonas aeruginosa [11] = assay: Antimicrobial activity against CDJ-positive and AlgU-negative Pseudomonas aeruginosa K2443 harboring plasmid pMMB206 carrying AlgU gene; assay type: functional
Pseudomonas aeruginosa [12] = assay: Induction of mexCD-oprJ expression in Pseudomonas aeruginosa PAO1 K767 at 2.5 ug/ml after 2.5 hrs by semiquantitative RT-PCR; assay type: functional, organism-based
Pseudomonas aeruginosa [13] = assay: Antimicrobial activity against NfxB- and AlgU-negative Pseudomonas aeruginosa K2895; assay type: functional
Pseudomonas aeruginosa [14] = assay: Antimicrobial activity against CDJ and AlgU-positive Pseudomonas aeruginosa K1542; assay type: functional
Pseudomonas aeruginosa [15] = assay: Antimicrobial activity against CDJ and AlgU-negative Pseudomonas aeruginosa K2898; assay type: functional; procedure, shortened: as §1
Pseudomonas aeruginosa [16] = assay: Induction of PmexCD-oprJ-lacZ expression in AlgU-negative Pseudomonas aeruginosa K2901 at 16 ug/ml by beta-galactosidase reporter assay; assay type: functional, organism-based
Pseudomonas aeruginosa [17] = assay: Antimicrobial activity against NfxB- and AlgU-negative Pseudomonas aeruginosa K2895 harboring plasmid pMMB206; assay type: functional
Pseudomonas aeruginosa [18] = assay: Induction of mexCD-oprJ expression in mexB and mexXY deficient and AlgU-negative Pseudomonas aeruginosa K2897 at 0.33 ug/ml by semiquantitative RT-PCR; assay type: functional, organism-based
Pseudomonas aeruginosa [19] = assay: Antimicrobial activity against NfxB-negative and AlgU-positive Pseudomonas aeruginosa K1536; assay type: functional
Pseudomonas aeruginosa [20] = assay: Antimicrobial activity against CDJ-negative and AlgU-positive Pseudomonas aeruginosa K2896; assay type: functional
Pseudomonas aeruginosa [21] = assay: Induction of PmexCD-oprJ-lacZ expression in Pseudomonas aeruginosa K2899 at 15 ug/ml by beta-galactosidase reporter assay; assay type: functional, organism-based
Pseudomonas aeruginosa [22] = assay: Induction of PmexCD-oprJ-lacZ expression in Pseudomonas aeruginosa K2899 at 16 ug/ml by beta-galactosidase reporter assay; assay type: functional, organism-based
Pseudomonas aeruginosa [23] = assay: Induction of mexCD-oprJ expression in AlgU-negative and NfxB-negative Pseudomonas aeruginosa K2895
Pseudomonas aeruginosa [24] = assay: Induction of PmexCD-oprJ-lacZ expression in AlgU-negative Pseudomonas aeruginosa K2901 at 3.1 ug/ml by beta-galactosidase reporter assay; assay type: functional, organism-based
Pseudomonas aeruginosa [25] = assay: Induction of mexCD-oprJ expression in Pseudomonas aeruginosa K2895 harboring plasmid pMMB206 carrying AlgU gene; assay type: functional, organism-based
Pseudomonas aeruginosa [26] = assay: Induction of PmexCD-oprJ-lacZ expression in AlgU-negative Pseudomonas aeruginosa K2901 at 0.16 ug/ml by beta-galactosidase reporter assay; assay type: functional, organism-based
Pseudomonas aeruginosa [27] = assay: Induction of PmexCD-oprJ-lacZ expression in Pseudomonas aeruginosa K2899 at 1.25 ug/ml by beta-galactosidase reporter assay; assay type: functional, organism-based
Pseudomonas aeruginosa [28] = assay: Induction of PmexCD-oprJ-lacZ expression in AlgU-negative Pseudomonas aeruginosa K2901 at 8 ug/ml by beta-galactosidase reporter assay; assay type: functional, organism-based
Pseudomonas aeruginosa [29] = assay: Antimicrobial activity against CDJ -negative Pseudomonas aeruginosa K2891; assay type: functional
Pseudomonas aeruginosa [30] = assay: Induction of PmexCD-oprJ-lacZ expression in Pseudomonas aeruginosa K2899 at 11.6 ug/ml by beta-galactosidase reporter assay; assay type: functional, organism-based
Pseudomonas aeruginosa [31] = assay: Induction of PmexCD-oprJ-lacZ expression in Pseudomonas aeruginosa K2899 at 8 ug/ml by beta-galactosidase reporter assay; assay type: functional, organism-based
Pseudomonas aeruginosa [32] = assay: Antimicrobial activity against CDJ-positive and AlgU-negative Pseudomonas aeruginosa K2443; assay type: functional
Pseudomonas aeruginosa [33] = assay: Antimicrobial activity against NfxB-and AglU-negative Pseudomonas aeruginosa K2895 harboring plasmid pMMB206 carrying AlgU gene; assay type: functional
Pseudomonas aeruginosa [34] = assay: Antimicrobial activity against CDJ -positive Pseudomonas aeruginosa K2889; assay type: functional; procedure, shortened: as §1
Pseudomonas aeruginosa [35] = assay: Induction of mexCD-oprJ expression in mexB and mexXY deficient and AlgU-positive Pseudomonas aeruginosa K1542 at 2.5 ug/ml by semiquantitative RT-PCR; assay type: functional, organism-based
Pseudomonas aeruginosa [36] = assay: Induction of PmexCD-oprJ-lacZ expression in Pseudomonas aeruginosa K2899 at 0.125 ug/ml by beta-galactosidase reporter assay; assay type: functional, organism-based
Pseudomonas aeruginosa [37] = assay: Induction of mexCD-oprJ expression in AlgU-positive and NfxB-negative Pseudomonas aeruginosa K1536; assay type: functional, organism-based
Pseudomonas aeruginosa [38] = assay: Antimicrobial activity against CDJ-positive and AlgU-negative Pseudomonas aeruginosa K2897; assay type: functional; procedure, shortened: as §1
Pseudomonas aeruginosa [39] = assay: Induction of mexCD-oprJ expression in Pseudomonas aeruginosa PAO1 K767 at 3 ug/ml after 2.5 hrs by semiquantitative RT-PCR; assay type: functional, organism-based

CETRIMIDE
Activity (Pseudomonas aeruginosa [1]): Active

N=C(NCCCCCCNC(=N)NC(=N)Nc1ccc(Cl)cc1)NC(=N)Nc1ccc(Cl)cc1 [CHLORHEXIDINE]
MIC (Pseudomonas aeruginosa [2]): 5 µg/mL (≈ 9.89 µM)
MIC (Pseudomonas aeruginosa [3]): 2.5 µg/mL (≈ 4.95 µM)
Activity (Pseudomonas aeruginosa [4]): Active
Activity (Pseudomonas aeruginosa [5]): Active
Activity (Pseudomonas aeruginosa [6]): Active
Activity (Pseudomonas aeruginosa [7]): Active
Activity (Pseudomonas aeruginosa [8]): Active
Activity (Pseudomonas aeruginosa [9]): Active
MIC (Pseudomonas aeruginosa [10]): 10 µg/mL (≈ 19.8 µM)
MIC (Pseudomonas aeruginosa [11]): 10 µg/mL (≈ 19.8 µM)
Activity (Pseudomonas aeruginosa [12]): Active
MIC (Pseudomonas aeruginosa [13]): 2.5 µg/mL (≈ 4.95 µM)
MIC (Pseudomonas aeruginosa [14]): 10 µg/mL (≈ 19.8 µM)
MIC (Pseudomonas aeruginosa [15]): 0.625 µg/mL (≈ 1.24 µM)
Activity (Pseudomonas aeruginosa [16]): Active
MIC (Pseudomonas aeruginosa [17]): 2.5 µg/mL (≈ 4.95 µM)
Activity (Pseudomonas aeruginosa [18]): Active
MIC (Pseudomonas aeruginosa [19]): 20 µg/mL (≈ 39.6 µM)
MIC (Pseudomonas aeruginosa [20]): 2.5 µg/mL (≈ 4.95 µM)
Activity (Pseudomonas aeruginosa [21]): Active
Activity (Pseudomonas aeruginosa [22]): Active
Activity (Pseudomonas aeruginosa [23]): Active
Activity (Pseudomonas aeruginosa [24]): Active
Activity (Pseudomonas aeruginosa [25]): Active
Activity (Pseudomonas aeruginosa [26]): Active
Activity (Pseudomonas aeruginosa [27]): Active
Activity (Pseudomonas aeruginosa [28]): Active
MIC (Pseudomonas aeruginosa [29]): 10 µg/mL (≈ 19.8 µM)
Activity (Pseudomonas aeruginosa [30]): Active
Activity (Pseudomonas aeruginosa [31]): Active
MIC (Pseudomonas aeruginosa [32]): 2.5 µg/mL (≈ 4.95 µM)
MIC (Pseudomonas aeruginosa [33]): 20 µg/mL (≈ 39.6 µM)
MIC (Pseudomonas aeruginosa [34]): > 50 µg/mL
Activity (Pseudomonas aeruginosa [35]): Active
Activity (Pseudomonas aeruginosa [36]): Active
Activity (Pseudomonas aeruginosa [37]): Active
MIC (Pseudomonas aeruginosa [38]): 1.25 µg/mL (≈ 2.47 µM)

CCCCC(CC)CNC(=N)NC(=N)NCCCCCCNC(=N)NC(=N)NCC(CC)CCCC (centres undefined)
Activity (Pseudomonas aeruginosa [39]): Active
